From ChEMBL document CHEMBL1687854 (Antimicrob Agents Chemother, 2011)

Tests used:
Homo sapiens [1] = test: Non-renal clearance in healthy human at 500 mg, iv; type: ADME, organism-based; settings: in vivo
Outline: (§1)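 Healthy volunteers (n = 12) got a single 1-h 500-mg IV infusion. Plasma was sampled predose and at 0.25–12 h and assayed by LC-MS/MS (LLOQ 0.1 μg/ml). Noncompartmental analysis gave CL = dose/AUC0-∞ and CL_R = 0–12 h urinary amount/AUC0-12. Nonrenal CL = CL − CL_R. Values are means ± SD.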

[2] = Terminal half life in end stage renal disease patient undergoing 12 hours continuous venovenous hemodiafiltration at 500 mg, iv; type: ADME, organism-based; settings: human, in vivo, read-out: beta t1/2 (converted)
Outline: (§2)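 Prefilter plasma was taken up to 12 h and measured by LC-MS/MS. Terminal λz came from log-linear regression over 1.5–12 h, and t1/2 = 0.693/λz (noncompartmental).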

Homo sapiens [3] = test: (§3) Clearance in end stage renal disease patient undergoing 12 hours continuous venovenous hemofiltration at 500 mg, iv; type: ADME, organism-based; settings: in vivo, 12 h
[4] = as §3; type: ADME, organism-based; settings: human, in vivo, 500 mg
Homo sapiens [5] = test: (§4) Clearance in healthy human at 500 mg, iv; type: ADME, organism-based; settings: in vivo; outline: as §1
[6] = as §4; type: ADME, organism-based; settings: in vivo, 500 mg; outline: as §1
[7] = Renal clearance in healthy human at 500 mg, iv; type: ADME, organism-based, Kidney; settings: in vivo, read-out: CL_renal (converted); outline: as §1
Homo sapiens [8] = test: (§5) Clearance in end stage renal disease patient undergoing 12 hours continuous venovenous hemodiafiltration at 500 mg, iv; type: ADME, organism-based; settings: in vivo, 12 h
[9] = as §5; type: ADME, organism-based; settings: human, in vivo, 500 mg
Homo sapiens [10] = test: Toxicity in healthy human assessed as pancreatitis at 500 mg, iv after 2 days; type: organism-based; settings: in vivo, 48 h
Homo sapiens [11] = test: Toxicity in healthy human assessed as pancreatitis at 500 mg, iv after 1 day; type: organism-based; settings: in vivo, 24 h
[12] = Terminal half life in end stage renal disease patient undergoing 12 hours continuous venovenous hemofiltration at 500 mg, iv; type: ADME, organism-based; settings: human, in vivo, read-out: beta t1/2 (converted); outline: as §2
[13] = AUC (0 to infinity) in end stage renal disease patient undergoing 12 hours continuous venovenous hemodiafiltration at 500 mg, iv; type: ADME, organism-based; set-up: dose 500 mg, route intravenous, time infinity; settings: human, plasma
Homo sapiens [14] = test: Non-renal clearance in end stage renal disease patient undergoing 12 hours continuous venovenous hemodiafiltration at 500 mg, iv; type: ADME, organism-based; settings: in vivo
Outline: (§6)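 For dialysis-dependent subjects on CVVH or CVVHDF after a 1-h 500-mg IV infusion, nonrenal CL = CL − (CL_R + CL_CRRT). CL_CRRT was the UF (or UF/dialysate) flow rate for each collection interval × the average sieving (or saturation) coefficient, where each coefficient is the fluid/plasma concentration ratio from paired samples at 1.25–12 h. Values are means ± SD.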

[15] = AUC (0 to infinity) in end stage renal disease patient undergoing 12 hours continuous venovenous hemofiltration at 500 mg, iv; type: ADME, organism-based; set-up: dose 500 mg, time infinity, route intravenous; settings: human, plasma
Homo sapiens [16] = test: Non-renal clearance in end stage renal disease patient undergoing 12 hours continuous venovenous hemofiltration at 500 mg, iv; type: ADME, organism-based; settings: in vivo; outline: as §6

C[C@@H](O)[C@@H](C(=O)O)[C@@H]1NC(C(=O)O)=C(S[C@@H]2CN[C@H](CNS(N)(=O)=O)C2)[C@@H]1C showed a CL (Homo sapiens [1]) of 14.2 L/h.
C[C@@H](O)[C@H]1C(=O)N2C(C(=O)O)=C(S[C@@H]3CN[C@H](CNS(N)(=O)=O)C3)[C@H](C)[C@H]12 [DORIPENEM] gave a half-life [2] of 3.87 h, a CL (Homo sapiens [3]) of 4.94 L/h and a clearance [4] of 82.4 mL/min. For the same molecule, the CL (Homo sapiens [5]) was 15.9 L/h, the clearance [6] was 265 mL/min and the CL renal [7] was 153 mL/min. For the same molecule, the CL (Homo sapiens [8]) was 5.98 L/h, the clearance [9] was 98.2 mL/min and the Activity (Homo sapiens [10]) was “Non-toxic”. The Activity (Homo sapiens [11]) was “Toxic”, the CL (Homo sapiens [1]) was 6.73 L/h and the half-life [12] was 4.24 h. The AUC(0-inf) [13] was 87.5 µg·h/mL, the CL (Homo sapiens [14]) was 4.22 L/h and the AUC(0-inf) [15] was 114 µg·h/mL. It also gave a CL (Homo sapiens [16]) of 3.58 L/h.
